Screens deposited in PubChem by Broad Institute.
Pf Dd2 inh = P. falciparum Dd2 growth inhibition; SYBR Green, 72 h; active compounds read low; AID 1159554; activity change, % at 10 µM; actives 2.3% (n = 94,000); in the data active = activity change below about -80%; inconclusive = no clear call, values can overlap the other calls
GASC1 inh = KDM4C (human) demethylase inhibition | Q9H3R0 | GST-KDM4C 2-372, H3K9me3 peptide, LANCE TR-FRET | inhibition, % at 12.5 µM | actives 0.15% (n = 96,000);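 active = mean replicate inhibition above about 25%, with at least 55% of replicates also reaching it, limit read from the data, passing the limit was not always enough; inconclusive = only one of those two conditions met; inactive = neither condition met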
Target sequence (Q9H3R0 2-372 limits assumed): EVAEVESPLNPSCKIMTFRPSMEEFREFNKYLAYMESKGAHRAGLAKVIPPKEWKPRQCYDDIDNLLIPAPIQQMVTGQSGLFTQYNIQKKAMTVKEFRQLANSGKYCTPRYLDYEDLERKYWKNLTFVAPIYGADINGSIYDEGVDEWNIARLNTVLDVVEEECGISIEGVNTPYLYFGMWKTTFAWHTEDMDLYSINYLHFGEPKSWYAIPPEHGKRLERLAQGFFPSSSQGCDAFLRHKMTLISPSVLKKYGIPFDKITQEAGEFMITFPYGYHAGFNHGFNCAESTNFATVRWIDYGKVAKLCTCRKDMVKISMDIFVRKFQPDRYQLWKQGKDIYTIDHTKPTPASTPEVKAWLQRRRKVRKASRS
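material = GST-tagged GASC-1 (JMJD2C) catalytic fragment, aa 2-372 | amount = enzyme final amount 10 nM | medium = HEPES buffer, pH 7.5, plus ascorbate | also added = H3K9me3 peptide substrate, Fe(II), 2-oxoglutarate | dosing = single dose | times = 30 min demethylation and 1 h detection at room temperature | detection = LANCE TR-FRET | read-out basis = Fall in 671/618 emission ratio as inhibition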
IDH1 R132H inh = IDH1 R132H (human) inhibition. O75874. IDH1 R132H reductase, diaphorase/resazurin fluorescence, 60 min. AID 624101. actives 0.18% (n = 70,000). inhibition, % at 10 µM; in the data active = inhibition above about 34%; inconclusive = no clear call, values can overlap the other calls; inactive = below about 11%
Target sequence (O75874 whole entry R132H): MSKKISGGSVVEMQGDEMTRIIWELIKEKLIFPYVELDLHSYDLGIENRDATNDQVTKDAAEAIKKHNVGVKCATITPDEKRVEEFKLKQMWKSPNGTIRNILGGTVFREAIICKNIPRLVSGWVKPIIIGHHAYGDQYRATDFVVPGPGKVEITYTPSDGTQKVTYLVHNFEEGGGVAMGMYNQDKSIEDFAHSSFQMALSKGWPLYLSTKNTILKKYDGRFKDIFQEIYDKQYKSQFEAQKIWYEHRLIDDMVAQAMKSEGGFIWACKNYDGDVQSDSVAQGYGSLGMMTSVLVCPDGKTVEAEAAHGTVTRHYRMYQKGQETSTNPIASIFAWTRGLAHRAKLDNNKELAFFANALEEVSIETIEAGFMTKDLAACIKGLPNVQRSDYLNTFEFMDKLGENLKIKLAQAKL
T cruzi growth-1 = inhibitors of T. cruzi proliferation. T. cruzi beta-gal in NIH3T3, GalScreen luminescence, 90 h. AID 624255. actives 5.9% (n = 77,000). inhibition, % at 8.34 µM;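 active = mean inhibition above about 93%, with at least 55% of replicates each passing it, limit read from the data, passing the limit was not always enough; inconclusive = only one of those two conditions holds; inactive = neither condition holds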
T cruzi growth-2 = Trypanosoma cruzi proliferation inhibition; T. cruzi beta-gal in NIH3T3, GalScreen luminescence, 90 h; inhibition, % at 8.35 µM; AID 651739; shares compounds with T cruzi growth-1; actives 72% (n = 5,600);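 active = mean replicate inhibition above about 95% and at least 55% of replicates individually reaching it, limit read from the data; inconclusive = only one of the two criteria is met; inactive = neither criterion is met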
T cruzi growth-3 = blocks T. cruzi growth in NIH3T3 host cells | shares compounds with T cruzi growth-1 | actives 21% (n = 5,600) | AID 651740 | inhibition, % at 2.09 µM | T. cruzi beta-gal in NIH3T3, GalScreen luminescence, 90 h;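 active = mean inhibition above about 95%, with at least 55% of replicates also reaching it, limit read from the data; inconclusive = meets just one of the two conditions; inactive = meets neither condition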
3T3 cytotox = kills mouse NIH/3T3 fibroblasts; shares compounds with T cruzi growth-1; NIH/3T3 viability, CellTiter-Glo ATP luminescence, 90 h; cytotoxicity (signal decrease), % at 8.35 µM; actives 14% (n = 5,600); AID 651742;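 active = mean signal decrease across replicates above about 35% based on untreated-well scatter, with enough replicates individually passing, limit read from the data; inconclusive = no rule stated though some were filed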
NIH3T3 tox 2 = cytotoxicity in mouse NIH/3T3 fibroblasts; shares compounds with T cruzi growth-1; NIH/3T3 viability, CellTiter-Glo ATP luminescence, 90 h; inhibition, % at 24.9 µM; actives 56% (n = 5,600); AID 651744;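 active = mean loss of cell viability signal at or above a set limit, and enough replicates individually reaching it; inconclusive = meets only the mean limit or only the replicate share; inactive = meets neither condition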
A number is an active result; 0 = inactive; ? = inconclusive; - = no result shown. In the library only some 5.8% were active in any assay of this set; here they are far more common.

SMILES | Pf Dd2 inh | GASC1 inh | IDH1 R132H inh | T cruzi growth-1 | T cruzi growth-2 | T cruzi growth-3 | 3T3 cytotox | NIH3T3 tox 2
CC(C)NC(=O)N(C)C[C@@H]1Oc2cc(-c3ccncc3)ccc2S(=O)(=O)N([C@H](C)CO)C[C@@H]1C | 0 | 0 | 0 | ? | 0 | 0 | 0 | 0
O=C([C@H]1[C@H](CO)[C@H]2Cn3c(cccc3=O)[C@@H]1N2CC1CC1)N1CCc2ccccc2C1 | - | 0 | - | 108 | 0 | 0 | 0 | 0
O=C(Cc1ccccc1)N1CC[C@@H]2[C@H]1c1cc(-c3ccccc3F)ccc1N[C@@H]2CO | 0 | 0 | - | 112.7 | 0 | 0 | 0 | 53.0
O=C(CS(=O)c1ccc(C(F)(F)F)cc1[N+](=O)[O-])Oc1ccc(C2CCCCC2)cc1 (centres undefined) | - | - | 0 | - | - | - | - | -
C[C@H]1CN([C@@H](C)CO)C(=O)c2c(c3ccccc3n2C)-c2ccccc2CO[C@@H]1CN(C)S(=O)(=O)c1ccc(C(F)(F)F)cc1 | ? | 0 | - | - | - | - | - | -
COc1ccc(CNC(=O)C[C@@H]2C[C@H]3c4cc(N(C)C)ccc4O[C@H]3[C@@H](CO)O2)cc1 | 0 | 0 | 0 | 0 | - | - | - | -
O=C(C[C@@H]1CC[C@H]2[C@@H](COC[C@@H](O)CN2Cc2ccc(Oc3ccccc3)cc2)O1)N1CCN(c2ccccc2)CC1 | 0 | 0 | - | 0 | - | - | - | -
C/C=C/c1ccc2c(c1)O[C@@H](CN(C)Cc1ccc(F)cc1)[C@H](C)CN([C@H](C)CO)S2(=O)=O | 0 | 0 | 0 | 119 | 98 | 110 | 52 | 105
O=C(CCCCCCC(=O)Nc1ccccc1O)N/N=C/c1cccc(OCCO)c1 | - | - | 0 | - | - | - | - | -
CC(C)CC#Cc1ccc2c(c1)O[C@@H](CN(C)C(=O)NC1CCCC1)[C@H](C)CN([C@H](C)CO)S2(=O)=O | 0 | 0 | 0 | 122.9 | 109.0 | 0 | 0 | 94.3
O=C(NO)c1cccc(C(=O)N/N=C/c2ccc(O)c(O)c2)c1 | - | - | 0 | - | - | - | - | -
C[C@@H]1CN([C@H](C)CO)C(=O)Cc2cc(NS(=O)(=O)c3ccc(Cl)cc3)ccc2O[C@H]1CN(C)Cc1ccc2c(c1)OCO2 | 0 | 0 | 0 | 113 | 108 | 0 | 0 | 0
C[C@@H]1CCCCO[C@H](CN(C)S(=O)(=O)c2ccc(Cl)cc2)[C@H](C)CN([C@@H](C)CO)C(=O)c2cc(N(C)C)ccc2O1 | 0 | 0 | 0 | 0 | - | - | - | -
Cc1ccc(S(=O)(=O)NC2(C(F)(F)F)C(=O)N(CC3CCCO3)C3=C2C(=O)CC(C)(C)C3)cc1 (centres undefined) | - | - | 0 | - | - | - | - | -
COc1cccc(NC(=O)CSc2ncnc3scc(-c4ccc(C)cc4)c23)c1 | - | - | 0 | - | - | - | - | -
O=C(Nc1cc(Cl)cc(Cl)c1)N[C@@H]1CC[C@@H](CCNS(=O)(=O)c2cccc(F)c2)O[C@@H]1CO | 0 | 0 | 0 | 147 | 104 | 0 | 0 | 65
Cc1nn(-c2ccccc2)cc1C1C=C(c2ccc(Cl)cc2)N=C2SCC(=O)N21 (centres undefined) | - | - | 0 | - | - | - | - | -
O=C(Nc1sc2c(c1C(=O)NCc1ccco1)CCCC2)c1ccc(Cl)cc1Cl | - | - | 0 | - | - | - | - | -
O=C(NCC[C@H]1CC[C@H](NC(=O)c2ccncc2)[C@H](CO)O1)Nc1ccc(Cl)cc1 | 0 | 0 | 0 | 0 | - | - | - | -
CCSc1ncc(Cl)c(C(=O)Nc2nnc(SCc3ccccc3F)s2)n1 | - | - | 0 | - | - | - | - | -
CC(C)CC#Cc1ccc2c(c1)O[C@@H](CN(C)Cc1ccccc1)[C@@H](C)CN([C@@H](C)CO)S2(=O)=O | 0 | 0 | 0 | 125 | 96 | 110 | 0 | 106
COc1ccc(C#Cc2ccc3c(c2)O[C@H](CN(C)S(=O)(=O)c2ccccc2F)[C@H](C)CN([C@H](C)CO)S3(=O)=O)cc1 | 0 | 0 | 0 | 124.5 | 108.6 | 107.3 | 0 | 33.2
COc1ccc(S(=O)(=O)Nc2ccc3c(c2)CC(=O)N([C@H](C)CO)C[C@H](C)[C@@H](CN(C)Cc2ccc4c(c2)OCO4)O3)cc1 | 0 | 0 | 0 | ? | 108 | 0 | 0 | 0
OC[C@H]1[C@H](c2ccc(C#CC3(O)CCCC3)cc2)[C@@H]2CN(Cc3cncnc3)CCCCN12 | 0 | 0 | - | 97.6 | 0 | 0 | 0 | 0
C/C=C/c1ccc2c(c1)O[C@H](CN(C)Cc1ccc(F)cc1)[C@H](C)CN([C@H](C)CO)S2(=O)=O | 0 | 0 | 0 | ? | 107 | 0 | 0 | 104
SMILES | Pf Dd2 inh | GASC1 inh | IDH1 R132H inh | T cruzi growth-1 | T cruzi growth-2 | T cruzi growth-3 | 3T3 cytotox | NIH3T3 tox 2
CN(C)C(=O)c1cccc(-c2ccc([C@@H]3[C@H](CO)N4CCCCN(C(=O)C5CCC5)C[C@@H]34)cc2)c1 | 0 | 0 | - | 104.4 | 0 | 0 | 0 | 0
C[C@@H]1CN([C@@H](C)CO)S(=O)(=O)c2ccc(-c3cccc(F)c3)cc2O[C@H]1CN(C)S(C)(=O)=O | 0 | 0 | 0 | 0 | - | - | - | -
C[C@H]1CN([C@@H](C)CO)S(=O)(=O)c2ccc(-c3cccc(F)c3)cc2O[C@@H]1CN(C)S(=O)(=O)c1ccccc1 | 0 | 0 | 0 | 120 | 96 | 0 | 37 | 41
N#Cc1ccccc1NC(=O)CS(=O)(=O)Cc1ccccc1 | - | - | 0 | - | - | - | - | -
OC[C@@H]1[C@H](c2ccc(C#Cc3ccccc3F)cc2)[C@H]2CN(CC3CCOCC3)CCCCN12 | 0 | 0 | - | 105.6 | 101.1 | 109.6 | 39.7 | 103.7
Cc1ccc(S(=O)(=O)Nc2cccc3c2O[C@@H](CN(C)Cc2ccc(C(F)(F)F)cc2)[C@@H](C)CN([C@@H](C)CO)C3=O)cc1 | 0 | 0 | 0 | 0 | - | - | - | -
C[C@@H]1CCCCO[C@H](CN(C)C(=O)Nc2ccc(C(F)(F)F)cc2)[C@H](C)CN([C@@H](C)CO)C(=O)c2cc(NC(=O)Nc3ccc(F)cc3)ccc2O1 | 0 | 0 | - | 111.2 | 105.8 | 117.6 | 0 | 0
COc1ccc(S(=O)(=O)Nc2ccc3c(c2)CC(=O)N([C@H](C)CO)C[C@H](C)[C@H](CN(C)S(=O)(=O)c2ccc(Cl)cc2)O3)cc1 | 0 | 0 | 0 | 0 | - | - | - | -
O=C(C[C@@H]1CC[C@@H]2[C@H](COC[C@@H](O)CN2CCC(F)(F)F)O1)N1CCC(Cc2ccccc2)CC1 | 0 | 0 | - | ? | ? | 0 | 0 | 0
COc1cccc(C#Cc2ccc3c(c2)O[C@@H](CN(C)S(=O)(=O)c2ccccc2F)[C@@H](C)CN([C@H](C)CO)S3(=O)=O)c1 | 0 | 0 | 0 | 100.6 | 106.3 | 0 | 0 | ?
Cc1cc(C)n2c(Nc3cccc(C(F)(F)F)c3)c(-c3ccc(O)cc3)nc2n1 | - | - | 0 | - | - | - | - | -
CCS(=O)(=O)N1CCCCN2[C@H](CO)[C@H](c3ccc(-c4ccccc4F)cc3)[C@H]2C1 | 0 | 0 | - | 99.5 | 95.6 | 0 | 0 | 60.6
